The source of these data is ChEMBL document CHEMBL1132971, “New azolidinediones as inhibitors of protein tyrosine phosphatase 1B with antihyperglycemic properties” (J Med Chem, 2000).

Assay [1] has as its target T1, Tyrosine-protein phosphatase non-receptor type 1 (Mus musculus) (UniProt P35821).
T1 sequence (whole entry): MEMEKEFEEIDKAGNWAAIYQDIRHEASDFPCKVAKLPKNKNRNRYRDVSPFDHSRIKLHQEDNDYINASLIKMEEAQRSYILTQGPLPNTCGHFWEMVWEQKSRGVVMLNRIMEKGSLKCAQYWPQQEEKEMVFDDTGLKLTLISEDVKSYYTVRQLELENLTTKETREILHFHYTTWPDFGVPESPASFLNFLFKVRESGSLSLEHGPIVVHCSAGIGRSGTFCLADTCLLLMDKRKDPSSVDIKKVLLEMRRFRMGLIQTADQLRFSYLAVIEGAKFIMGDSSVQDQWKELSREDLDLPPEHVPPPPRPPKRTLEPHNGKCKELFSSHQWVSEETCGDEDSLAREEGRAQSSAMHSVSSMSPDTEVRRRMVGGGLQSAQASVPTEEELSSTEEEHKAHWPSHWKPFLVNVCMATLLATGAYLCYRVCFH
In words: In vivo ability to decrease plasma glucose levels in diabetic C57BL/KsJ ob/ob mouse at a dose 100 mg/kg/day. Type of assay: functional, organism-based. In outline: (§1)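 Diabetic db/db or ob/ob mice dosed orally once daily for 4 days. Plasma glucose and insulin reported as percent change from a vehicle-treated group. 4-6 mice per group. Significance set at p < 0.05 or p < 0.01 versus vehicle; NS means generally less than -15% change.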

Assay [2] addresses T2, Tyrosine-protein phosphatase non-receptor type 1 (Rattus norvegicus) (UniProt P20417).
T2 sequence (whole entry): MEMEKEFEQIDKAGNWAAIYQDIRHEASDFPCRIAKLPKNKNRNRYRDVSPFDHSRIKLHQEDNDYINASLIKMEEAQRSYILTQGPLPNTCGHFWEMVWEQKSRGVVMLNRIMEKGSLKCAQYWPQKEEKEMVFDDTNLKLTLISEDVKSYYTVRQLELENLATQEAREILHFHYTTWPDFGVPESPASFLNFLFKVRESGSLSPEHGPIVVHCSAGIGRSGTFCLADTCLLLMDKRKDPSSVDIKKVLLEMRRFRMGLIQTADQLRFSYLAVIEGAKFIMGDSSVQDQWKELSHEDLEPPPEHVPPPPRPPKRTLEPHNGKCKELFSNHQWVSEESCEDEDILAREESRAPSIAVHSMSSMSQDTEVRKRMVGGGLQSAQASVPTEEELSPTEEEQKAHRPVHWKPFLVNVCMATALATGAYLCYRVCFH
As to the kind of experiment: Inhibition of PTPase (PTP1B) activity in rat hepatic membrane at 50 uM concentration, using pNPP as the substrate. Type of assay: cell membranes. Particulars: Liver. In a few lines:
(§2)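 Liver membranes from male Sprague-Dawley rats (100-150 g), about 30 µg protein per well. Preincubated 10 min at 37 °C with compound in 1.25% DMSO in 50 mM HEPES pH 7.4. Then 6.33 mM pNPP for 30 min at 37 °C, stopped with NaOH. p-Nitrophenol read at 410 nm. Run in triplicate. Reported as percent of untreated control.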

For assay [3], the system named is Mus musculus. As to the kind of experiment: Evaluated in vivo for their ability to decrease plasma glucose levels in diabetic C57BL/KsJ db/db mouse at a dose 100 mg/kg/day. The assay is classed as functional. In a few lines:
as §1

Assay [4] deals with T1, Tyrosine-protein phosphatase non-receptor type 1 (Mus musculus). In words: Ability to decrease plasma insulin levels in mouse at a dose 100 mg/kg/day. The assay is classed as functional, organism-based. In outline: as §1
Assay [5] addresses T3, Tyrosine-protein phosphatase non-receptor type 1 (Rattus norvegicus, UniProt P20417).
T3 sequence (P20417 whole entry): T2 sequence (whole entry)
As to the kind of experiment: Inhibition of PTPase activity using recombinant r-PTP1B and IR-triphosphopeptide as substrate; ND is no data. In outline:
(§3)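 Rat recombinant PTP1B in 33 mM TRIS-HCl, 2 mM EDTA, 50 mM β-mercaptoethanol, pH 7.4 (about 1000-2000 nmol/min/mg). Preincubated 10 min at 37 °C with or without compound in HEPES buffer pH 7.4. Released phosphate read by malachite green-ammonium molybdate at 650 nm against a phosphate standard. Quadruplicates. IC50 by four-parameter logistic fit.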

Assay [6] concerns the target T2, Tyrosine-protein phosphatase non-receptor type 1 (Rattus norvegicus). In words: Inhibition of PTPase activity using recombinant r-PTP1B as the enzyme and IR-triphosphopeptide as substrate at 50 uM. In outline:
as §3

Assay [7] concerns the target T3, Tyrosine-protein phosphatase non-receptor type 1. As to the kind of experiment: Inhibition of PTPase activity using recombinant r-PTP1B as the enzyme and IR-triphosphopeptide as substrate. In a few lines:
as §3

Assay [8] addresses T2, Tyrosine-protein phosphatase non-receptor type 1 (Rattus norvegicus). As to the kind of experiment: Inhibition of Protein-tyrosine phosphatase 1B activity in rat hepatic membrane at a concentration of 50 uM using pNPP as the substrate. The assay is classed as cell membranes. Particulars: Liver. In a few lines: as §2
Assay [9] relates to Mus musculus. As to the kind of experiment: Evaluated in vivo for their ability to decrease plasma glucose levels in diabetic C57BL/KsJ db/db mouse at a dose 100 mg/kg/day, *p indicates <0.05. Type of assay: functional. In outline:
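Mice dosed orally once daily for 4 days; plasma glucose and insulin measured and expressed as percent change versus a vehicle-treated group (mean ± SE, 4-6 mice/group). NS is generally less than -15% change. Significance is versus vehicle-treated mice.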

Active and inactive are the calls of the source. The calls are words filed in the database; no cut-off is given here.

The term inhibition denotes the share of the control response that was lost under treatment. One may read the IC50 as the concentration that gives 50% inhibition.

Turning to `C/C(=C\CC1OC(=O)NC1=O)c1cccc(OCc2nc(-c3ccc(OCC(F)(F)F)cc3)oc2C)c1` (centres undefined), the Decrease entry in [1] and in assay [4] was “Not significant” each time. The same molecule registered an inhibition in assay [2] of 37%. In addition, the Decrease entry in the assay on Mus musculus [3] was “inactive”. Further, the IC50 result in assay [5] was “Not significant”.
As for `Cc1oc(-c2ccc(C(F)(F)F)cc2)nc1COc1cccc(C2(C)CC2Cn2oc(=O)[nH]c2=O)c1` (centres undefined), the inhibition in assay [6] came out at 1%; in [2], 51%. Moreover, the Decrease result in assay [1] and in [4] was “Not significant” in each case.
For `Cc1oc(-c2ccc(C(F)(F)F)cc2)nc1COc1cccc(/C(=C/Cn2oc(=O)[nH]c2=O)C2CCCCC2)c1`, the inhibition was 49% in assay [6] and 66% in assay [2]. For the same molecule, the Decrease result in assay [1] and in [4] was “Not significant” throughout.
In the case of `C/C(=C\Cn1oc(=O)[nH]c1=O)c1ccccc1OCc1nc(-c2ccc(C(F)(F)F)cc2)oc1C`, the IC50 in [7] was 43 µM. Besides, the Decrease result in assay [1] and in [4] was “Not significant” in each case. Besides, in assay [2], the inhibition result was “Not significant”.
On to `C/C(=C\Cn1oc(=O)[nH]c1=O)c1cccc(OCc2nc(-c3ccccc3)oc2C)c1` (stereo in doubt; 67), for which the inhibition in [8] turned out to be 25%.
`C/C(=C\Cn1oc(=O)[nH]c1=O)c1cccc(OCCc2nc(-c3ccccc3)oc2C)c1`: in assay [7], the IC50 is 24 µM. For the same molecule, the Decrease result in assay [1] was “Not significant”; in the assay on Mus musculus [3], 38%; in assay [4], “Not significant”. The inhibition in assay [2] came to 45%.
In the case of `Cc1oc(-c2ccc(C(F)(F)F)cc2)nc1COc1ccc2oc(Cn3oc(=O)[nH]c3=O)cc2c1`, the inhibition in assay [2] is 14%. In addition, the IC50 result in assay [5] is “Not significant”.
In assay [2], `CC1(COc2ccc(CC3SC(=O)NC3=O)cc2)CCCCC1` (centres undefined) [CIGLITAZONE] returned an inhibition of 20%. Moreover, in the assay with Mus musculus [3], the Decrease is on record as 32%.
Take `C/C(=C\Cn1oc(=O)[nH]c1=O)c1cccc(OCc2ccc3c(Cl)cccc3c2)c1`: in [7], the IC50 came to 16 µM. This molecule gave an inhibition in [2] of 20%.
`C/C(Cn1oc(=O)[nH]c1=O)=C(/C)c1cccc(OCc2nc(-c3ccc(C(F)(F)F)cc3)oc2C)c1`: the inhibition in assay [2] came out at 47%. In addition, the Decrease in the assay on Mus musculus [3] came out at 20%.
With `Cc1oc(-c2ccccc2)nc1COc1cccc(C#CC(C)n2oc(=O)[nH]c2=O)c1` (centres undefined), the Decrease entry in [1] and in assay [4] was “Not significant” throughout. In assay [2], this molecule registered an inhibition of 23%.
With `CCCC/C(=C\Cn1oc(=O)[nH]c1=O)c1cccc(Oc2ccccc2)c1`, the IC50 in assay [7] amounted to 2 µM. In addition, the inhibition in [2] came to 63%.
As to `COc1ccc(/C(=C\Cn2oc(=O)[nH]c2=O)c2cccc(OCc3nc(-c4ccc(C(F)(F)F)cc4)oc3C)c2)cc1`, the inhibition in [6] worked out at 34%; in assay [2] it was 56%. The Decrease result in assay [1] and in [4] was “Not significant” each time.
Turning to `C/C(=C\C(C)n1oc(=O)[nH]c1=O)c1cccc(OCc2nc(-c3ccc(C(F)(F)F)cc3)oc2C)c1` (centres undefined), the Decrease result in assay [1] was “Not significant”; in the assay with Mus musculus [3], 16%; in assay [4] it was “Not significant”. Moreover, in assay [2], the inhibition worked out at 38%.
The molecule `C/C(=C\Cn1oc(=O)[nH]c1=O)c1ccc2oc(Cc3nc(-c4ccc(C(F)(F)F)cc4)oc3C)cc2c1` showed a Decrease with Mus musculus [9] of 31%. Moreover, the inhibition in assay [6] was determined as 53%; in assay [2] it was 57%.
`Cc1oc(-c2ccc(C(F)(F)F)cc2)nc1COc1cccc(CCCn2oc(=O)[nH]c2=O)c1`: the Decrease in the assay on Mus musculus [9] is 21%; in assay [1], “Not significant”; in [4], “Not significant”. Besides, the inhibition in assay [6] was 4.3%; in assay [2], 54%.
Regarding `CCCC/C(=C\Cn1oc(=O)[nH]c1=O)c1cccc(Oc2ccc(C)cc2)c1`, in [7], the IC50 worked out at 13 µM. Moreover, the inhibition in assay [2] was determined as 62%.
For the molecule `CCCCc1oc2ccccc2c1Cc1cccc(/C(C)=C/Cn2oc(=O)[nH]c2=O)c1`, in assay [7], the IC50 was determined as 1.3 µM.
With `Cc1oc(-c2ccc(C(F)(F)F)cc2)nc1COc1ccc2c(c1)C=C/C2=C\Cn1oc(=O)[nH]c1=O`, the inhibition in [6] came to 83%; in assay [2] it was 31%.
As for `C/C(=C\CN1CC(=O)NC1=O)c1cccc(OCc2nc(-c3ccc(C(F)(F)F)cc3)oc2C)c1`, the IC50 in assay [7] amounted to 13 µM. In addition, the Decrease result in [1] and in [4] was “Not significant” each time.
Turning to `C/C(=C\Cn1oc(=O)[nH]c1=O)c1cccc(OCc2noc(-c3ccccc3)n2)c1`, the IC50 in assay [7] was 3 µM. Moreover, the inhibition in assay [2] was 17%.
Turning to `C/C(=C\CC1OC(=O)NC1=O)c1cccc(OCc2nc(-c3ccccc3)oc2C)c1` (centres undefined), the Decrease result in assay [1] is “Not significant”; in the assay with Mus musculus [3], 18%; in [4] it was “Not significant”. The molecule also displayed an inhibition in [2] of 23%. Further, in assay [5], the IC50 entry is given as “Not significant”.
Regarding `C/C(=C\Cn1oc(=O)[nH]c1=O)c1cccc(COc2cc(C(F)(F)F)cc(C(F)(F)F)c2)c1`, the IC50 in assay [7] amounted to 12 µM. Besides, in [2], the inhibition stood at 64%.
On to `COc1cc(OCc2nc(-c3ccc(C(F)(F)F)cc3)oc2C)cc(/C(C)=C/Cn2oc(=O)[nH]c2=O)c1`, for which the inhibition in assay [6] is 12%; in [2], 49%.
As to `Cc1oc(-c2ccc(Cl)cc2)nc1COc1cccc(/C=C/C(C)n2oc(=O)[nH]c2=O)c1` (centres undefined), the Decrease entry in [1] was “Not significant”; in the assay with Mus musculus [3], 20%; in [4], “Not significant”. In assay [2], this molecule displayed an inhibition of 33%. Further, the IC50 entry in assay [5] is “Not significant”.
In the case of `CCCC/C(=C\Cn1oc(=O)[nH]c1=O)c1cccc(Oc2ccc(OC)cc2)c1`, the IC50 in assay [7] worked out at 10 µM. Further, the inhibition in [2] is 62%.
`C/C(=C\Cn1oc(=O)[nH]c1=O)c1cccc(OCc2coc(-c3ccc(C(F)(F)F)cc3)n2)c1`: in assay [7], the IC50 turned out to be 19 µM. The Decrease entry in [1] and in assay [4] was “Not significant” throughout. The same molecule displayed an inhibition in assay [2] of 32%.
As for `C/C(=C\Cn1oc(=O)[nH]c1=O)c1cccc(OCc2nc(-c3ccc(OCC(F)(F)F)cc3)oc2C)c1`, the Decrease in the assay with Mus musculus [9] was 44%; in assay [1], “Not significant”; in assay [4] it was “Not significant”. Also, the inhibition in assay [2] amounted to 52%. The IC50 result in [5] is “Not significant”.
Regarding `C/C(=C\Cn1oc(=O)[nH]c1=O)c1cccc(OCc2cc(C(F)(F)F)cc(C(F)(F)F)c2)c1`, the IC50 in assay [7] was 4.1 µM.
In turn, `C/C(=C\Cn1oc(=O)[nH]c1=O)c1cccc(OCc2nc(-c3ccccc3)oc2C)c1` (stereo in doubt; 49) had an inhibition in assay [8] of 35%.
